Experimental data taken from paper PMC6287304 (Antiviral Chemistry & Chemotherapy, 2018).
Where two headings read alike, the source gives them in different places.

How the values were obtained:
Type in all cases: biochemical
DNA pol α = biological target: T1, DNA pol α (Homo sapiens, UniProt P09884); assay: DNA polymerase inhibition, DNA pol α; settings: read-out: IC50 DNA pol α dGTP; calf thymus DNA, radiolabeled [3H]dGTP
T1 sequence (P09884 1-1462): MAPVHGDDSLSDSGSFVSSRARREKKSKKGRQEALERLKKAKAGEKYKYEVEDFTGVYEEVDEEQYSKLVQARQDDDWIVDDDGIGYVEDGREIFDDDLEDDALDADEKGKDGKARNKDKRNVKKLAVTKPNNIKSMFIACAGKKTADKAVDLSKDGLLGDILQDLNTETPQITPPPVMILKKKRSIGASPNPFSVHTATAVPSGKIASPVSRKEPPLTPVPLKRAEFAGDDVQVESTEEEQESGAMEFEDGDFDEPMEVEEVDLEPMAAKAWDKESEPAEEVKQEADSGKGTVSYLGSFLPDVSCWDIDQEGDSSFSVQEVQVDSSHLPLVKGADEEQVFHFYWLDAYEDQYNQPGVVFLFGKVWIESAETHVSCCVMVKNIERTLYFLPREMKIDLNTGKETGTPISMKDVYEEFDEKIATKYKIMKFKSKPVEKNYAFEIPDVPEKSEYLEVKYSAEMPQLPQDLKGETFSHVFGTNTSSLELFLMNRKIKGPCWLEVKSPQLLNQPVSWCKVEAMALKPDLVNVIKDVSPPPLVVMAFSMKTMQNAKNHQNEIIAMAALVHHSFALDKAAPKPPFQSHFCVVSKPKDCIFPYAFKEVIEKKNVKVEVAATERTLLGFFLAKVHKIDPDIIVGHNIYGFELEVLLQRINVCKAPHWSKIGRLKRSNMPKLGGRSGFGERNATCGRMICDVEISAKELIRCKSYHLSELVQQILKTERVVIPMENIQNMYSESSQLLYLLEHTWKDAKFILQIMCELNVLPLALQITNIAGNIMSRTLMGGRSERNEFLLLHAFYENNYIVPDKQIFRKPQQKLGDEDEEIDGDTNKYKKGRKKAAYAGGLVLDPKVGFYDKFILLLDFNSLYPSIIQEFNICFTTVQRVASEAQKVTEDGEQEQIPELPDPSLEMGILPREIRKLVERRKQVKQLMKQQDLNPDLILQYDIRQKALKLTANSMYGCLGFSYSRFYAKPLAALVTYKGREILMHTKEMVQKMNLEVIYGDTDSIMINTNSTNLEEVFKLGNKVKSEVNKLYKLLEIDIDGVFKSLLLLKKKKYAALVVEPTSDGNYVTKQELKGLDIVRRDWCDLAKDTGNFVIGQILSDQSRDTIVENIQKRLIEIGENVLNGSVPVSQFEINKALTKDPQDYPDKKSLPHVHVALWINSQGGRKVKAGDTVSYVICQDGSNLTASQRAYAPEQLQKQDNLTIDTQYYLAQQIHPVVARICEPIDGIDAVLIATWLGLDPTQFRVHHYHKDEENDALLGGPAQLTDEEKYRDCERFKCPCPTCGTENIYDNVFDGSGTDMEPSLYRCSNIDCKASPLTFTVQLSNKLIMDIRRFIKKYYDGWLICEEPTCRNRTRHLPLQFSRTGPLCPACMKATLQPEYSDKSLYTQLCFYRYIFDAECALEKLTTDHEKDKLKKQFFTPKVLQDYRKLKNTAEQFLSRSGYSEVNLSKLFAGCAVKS

DNA pol β = DNA pol β (Homo sapiens, UniProt P06746); assay: DNA polymerase inhibition, DNA pol β; settings: read-out: IC50 DNA pol β dGTP; calf thymus DNA, radiolabeled [3H]dGTP
HCMV DNA pol = biological target: T2, HCMV DNA pol (Human cytomegalovirus, UniProt P08546); assay: DNA polymerase inhibition, HCMV DNA pol; settings: calf thymus DNA
T2 sequence (P08546 1-1242): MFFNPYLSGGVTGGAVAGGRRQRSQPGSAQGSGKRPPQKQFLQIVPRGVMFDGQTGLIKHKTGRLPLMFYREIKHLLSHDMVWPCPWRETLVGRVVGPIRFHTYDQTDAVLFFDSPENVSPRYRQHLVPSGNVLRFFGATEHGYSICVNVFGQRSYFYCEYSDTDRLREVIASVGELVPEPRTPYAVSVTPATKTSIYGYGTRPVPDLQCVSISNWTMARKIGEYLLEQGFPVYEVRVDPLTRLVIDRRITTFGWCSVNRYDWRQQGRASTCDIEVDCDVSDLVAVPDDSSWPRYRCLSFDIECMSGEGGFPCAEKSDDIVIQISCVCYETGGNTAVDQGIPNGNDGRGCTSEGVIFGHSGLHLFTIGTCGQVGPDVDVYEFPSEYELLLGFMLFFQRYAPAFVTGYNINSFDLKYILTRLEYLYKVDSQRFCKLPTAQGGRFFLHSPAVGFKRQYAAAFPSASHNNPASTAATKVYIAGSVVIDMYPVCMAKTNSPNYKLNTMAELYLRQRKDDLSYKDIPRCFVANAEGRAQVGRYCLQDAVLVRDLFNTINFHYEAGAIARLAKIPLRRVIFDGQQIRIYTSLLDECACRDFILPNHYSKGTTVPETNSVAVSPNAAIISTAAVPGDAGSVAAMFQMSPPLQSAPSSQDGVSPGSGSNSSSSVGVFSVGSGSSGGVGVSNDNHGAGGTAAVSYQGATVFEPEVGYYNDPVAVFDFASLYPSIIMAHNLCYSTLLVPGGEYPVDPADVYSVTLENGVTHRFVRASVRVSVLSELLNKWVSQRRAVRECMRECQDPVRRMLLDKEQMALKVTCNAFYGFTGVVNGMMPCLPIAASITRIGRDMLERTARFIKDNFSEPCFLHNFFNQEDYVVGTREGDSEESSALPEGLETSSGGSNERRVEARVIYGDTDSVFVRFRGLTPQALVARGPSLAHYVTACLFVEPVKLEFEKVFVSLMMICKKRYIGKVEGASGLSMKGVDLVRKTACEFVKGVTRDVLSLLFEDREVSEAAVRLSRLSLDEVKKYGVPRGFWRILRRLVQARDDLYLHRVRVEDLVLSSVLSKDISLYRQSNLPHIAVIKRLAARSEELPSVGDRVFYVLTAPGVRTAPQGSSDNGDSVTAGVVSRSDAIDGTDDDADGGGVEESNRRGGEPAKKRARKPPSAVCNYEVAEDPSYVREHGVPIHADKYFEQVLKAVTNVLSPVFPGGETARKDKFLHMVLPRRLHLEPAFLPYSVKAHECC
Summary of the method: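 Recombinant or source enzyme not specified. HCMV DNA polymerase reaction uses activated calf thymus DNA as template/primer, 100 uM of each of three unlabeled dNTPs, and 0.5 uM rate-limiting tritium-labeled dNTP ([3H]dGTP or [3H]dTTP, as competitive substrate). The diphosphate form of the test compound is added in serial dilutions, up to 100 uM.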

IC50 (DNA pol α): 56 ± 12 µM
IC50 (DNA pol β): > 100 µM
IC50 (HCMV DNA pol; read-out: IC50 HCMV DNA pol dGTP, radiolabeled [3H]dGTP): 7 ± 0.7 µM
IC50 (HCMV DNA pol; read-out: IC50 HCMV DNA pol dTTP, radiolabeled [3H]dTTP): 9.4 ± 6 µM
SMILES: O=C(O)P(=O)(O)O [PFA pyrophosphate]
